# HTRA1 inh = blocks human HTRA1 serine peptidase. recombinant HTRA1, FP-rhodamine activity-based probe, fluorescence polarization. inhibition, % at 5.96 µM. hit rate 0.5% among 340,000; in the data active means inhibition above about 36%;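 further: 0% = enzyme with DMSO and 100% = wells lacking enzyme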
# TCR-CD3 inh = human TCR-CD3 binding inhibition; inhibition, % at 9.4 µM; TAMRA-labeled TCR probe fluorescence, biochemical; hit rate 0.37% among 360,000; AID 651800; in the data active means inhibition above about 19%;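 further: recombinant mutant TCR 2C K166C tagged with TAMRA read by polarization; 0% = receptor in buffer alone and 100% = receptor with positive control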
# SIAE inh = human SIAE inhibition, primary screen; Q9HAT2; SIAE FP-Rh probe binding, fluorescence polarization; inhibition, % at 9.66 µM; hit rate 0.69% among 370,000; AID 1053197;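 active means inhibition above a cutoff: mean of compounds within the control limits plus 3 SD of those, cut at about 17% in these data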;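 further: 0% = plate median of compound wells and 100% = probe without SIAE protein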
# PRMT1 inh = blocks human protein arginine methyltransferase 1; AID 652257; Q99873; recombinant PRMT1, activity-based probe fluorescence polarization; inhibition, % at 2.79 µM; hit rate 1.3% among 370,000;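 active means inhibition above about 21% made by adding two undisclosed values, limit read from the data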
# Target sequence (Q99873 whole entry, looked up): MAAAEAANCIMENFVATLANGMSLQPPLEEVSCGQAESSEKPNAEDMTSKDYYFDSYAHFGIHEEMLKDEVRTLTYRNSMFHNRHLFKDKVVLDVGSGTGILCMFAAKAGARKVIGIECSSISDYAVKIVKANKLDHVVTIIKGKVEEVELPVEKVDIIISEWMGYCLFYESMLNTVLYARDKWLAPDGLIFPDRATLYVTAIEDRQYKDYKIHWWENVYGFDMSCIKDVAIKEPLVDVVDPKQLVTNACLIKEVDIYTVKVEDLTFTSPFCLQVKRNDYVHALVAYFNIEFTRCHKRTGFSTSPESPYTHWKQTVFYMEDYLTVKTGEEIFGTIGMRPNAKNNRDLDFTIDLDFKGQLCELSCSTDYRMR
# ABHD4 inh = inhibits mouse alpha/beta hydrolase domain 4; Q8VD66; purified mABHD4, FP-Rh probe fluorescence polarization; inhibition, % at 8.92 µM; hit rate 0.54% among 370,000; AID 720543;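 active means inhibition exceeding the mean over every tested compound plus 3 SD, cut at about 30% in these data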;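 further: 0% = plate median of compound wells and 100% = S159A mutant with DMSO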
#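 Assay system: Wild-type mouse ABHD4 protein | Medium: HEPES pH 7.0 buffer, 150 mM NaCl, 0.01% Pluronic F-127 | Incubation: Enzyme–compound pre-incubation 45 min, then probe 60 min, both 25 °C | Technique: Fluorescence polarization with parallel and perpendicular emission, 525/598 nm | Evaluation: % inhibition of FP-Rh probe binding versus controls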
# PRMT1 inh conf = PRMT1 (human) inhibition, FP confirmation. shares compounds with PRMT1 inh. recombinant His-PRMT1, activity-based probe fluorescence polarization. inhibition, % at 2.79 µM. hit rate 42% among 3,300;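 active means mean inhibition across replicates above the hit cutoff derived for the earlier primary screen, cut at about 22% in these data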
# * marks the source's active call; other numbers are inactive results; / = no result shown. The list is not random: actives were taken first. Their share in the collection is about 2.6%.
SMILES,HTRA1 inh,TCR-CD3 inh,SIAE inh,PRMT1 inh,ABHD4 inh,PRMT1 inh conf
COc1cccc(NC(=O)CSc2ccc(-c3ccco3)nn2)c1,-4,7,4,42*,11,4
Cc1ccc(-c2cc(-c3ccc4c(c3)OCO4)c(C#N)c(N)n2)o1,-16,1,-14,44*,-12,31*
CC(C)(C)CCN1C[C@@H]2C(CNC(=O)c3cc(Cl)cc(Cl)c3)[C@@H]2C1 (stereo not given in full),/,/,-2,-8,2,/
O=C(CN1CC[n+]2c(-c3ccccc3)csc21)c1ccc(Br)cc1,/,13,8,49*,6,55*
Cc1ccc(/C(O)=C/C(=O)C(=O)NNC(=O)C(O)(c2ccccc2)c2ccccc2)cc1,22,2,-7,1,2,/
CCOc1ccccc1NC(=O)CSc1ccc(-c2ccco2)nn1,-3,4,6,25*,10,48*
O=C(O)CNc1nc(-c2ccccc2)c2cc([N+](=O)[O-])ccc2n1,1,9,3,26*,14,30*
O=C(OC12CCCN(C1)/C(=C/c1ccccc1)C2)c1cccc(F)c1 (stereo not given),/,/,6,-6,0,/
O=C(O)c1ccccc1-c1c2cc(I)c(=O)c(I)c-2oc2c(I)c(O)c(I)cc12,-149,-258,-292,83*,-243,75*
CCN(CC)c1ccc(/C=C2/SC(=O)N(C(C)C)C2=O)o1,-6,6,7,27*,4,-54
COc1ccc(S[C@]2(C(=O)N3CCCC3)CC(=O)N(C(=O)C3CC3)[C@@H]2c2ccc(OC)cc2)cc1,/,/,-2,38*,-1,36*
CSCSC1=C(C#N)C(c2ccccc2Cl)C(C(C)=O)=C(C)N1 (stereo not given),-17,-11,5,27*,-2,4
O=C(Cc1ccccc1)NCC(=O)OCC(=O)c1ccc([N+](=O)[O-])cc1,2,-1,2,76*,-4,67*
CCn1c(SCC(=O)NN=Cc2cccc(OCc3ccccc3)c2)nnc1-c1ccc(OC)c(OC)c1,/,/,-2,-3,-6,/
O=C(O)[C@H](Cc1ccccc1)NC(=O)[C@H]1O[C@@H](n2ccc(=O)[nH]c2=O)[C@H](O)[C@@H]1O,/,4,-2,-2,-4,/
CC(=O)NC1C(=O)N=C(SCC(=O)Nc2cccc(Cl)c2)NC1=O (stereo not given),4,3,-4,39*,6,8
COc1cc2c(cc1O)CC[n+]1cc3c(OC)c(OC)ccc3cc1-2,6,-7,4,2,-1,/
O=C(CSc1ccc(-c2ccco2)nn1)c1ccccc1,5,0,10,28*,19,10
CCC(/C=C1\Oc2ccc(OC)cc2N1C)=C\c1sc2ccccc2[n+]1CCCS(=O)(=O)[O-],-60,-33,-59,49*,-83,10
C#CCN(C[C@H]1[C@H](OC(=O)Nc2c(C)noc2C)[C@H](OC(=O)Nc2c(C)noc2C)CN(C(=O)OC(C)C)N1C(=O)OC(C)C)S(=O)(=O)c1ccc(C)cc1,/,4,2,-1,-4,/
Cc1cc(/C=C(/C#N)c2nc3ccccc3[nH]2)c(C)n1-c1cccc([N+](=O)[O-])c1,-16,9,-10,-2,0,/
O=c1c2ccccc2n(Cc2ccccc2)n1[C@@H](Cc1ccccc1)Cn1cc(-c2ccc(-c3ccccc3)cc2)nn1,/,/,1,-4,1,/
O=C(NCCO)c1ccc(Cl)c(Cl)c1,12,-4,4,0,2,/
C/C(C/C(C)=C1/SC(=S)NC1=O)=C1\SC(=S)NC1=O,-11,7,-28,40*,14,24*
O=C1Nc2ccccc2C1=NN1CCCCCC1,-3,1,6,1,3,/
SMILES,HTRA1 inh,TCR-CD3 inh,SIAE inh,PRMT1 inh,ABHD4 inh,PRMT1 inh conf
O=c1[nH]c(-c2ccccn2)nc2sc(-c3ccccc3)cc12,10,0,-10,33*,-1,-5
O=C(CCSc1ccc(Cl)cc1)c1ccco1,-2,-3,-3,41*,-6,66*
COC(=O)[C@]12C[C@H](CC(=O)NCc3cccc(C(F)(F)F)c3)C(=O)N(Cc3cccc4ccccc34)C1=C[C@H](COCc1ccccc1)O[C@@H]2C,/,/,-8,0,-12,/
CCOC(=O)c1ccc(N2C(=O)CC(Sc3nnc(C)s3)C2=O)cc1 (stereo not given),-3,1,5,72*,-5,76*
O=c1[nH]c(-[n+]2ccccc2)c(/C=N/N=C(\[O-])c2ccccc2)s1,2,-6,2,5,0,/
COc1ccccc1NC(=O)CCc1nc2ccccc2s1,5,5,4,-1,2,/
CCOc1cccc(=O)c2c(C)n(CC(=O)c3ccccc3)c(C)c12,21,3,8,5,11,/
COCCn1c(C)cc(C(=O)CSc2nc3ccccc3c(=O)[nH]2)c1C,1,6,3,3,-4,/
Nc1ncnc2c1ncn2[C@@H]1O[C@H](C(=O)NS(=O)(=O)c2ccccc2[N+](=O)[O-])[C@@H](O)[C@H]1O,/,-6,2,6,-10,/
CCN1CCc2c(sc(NC(=O)c3ccc(S(=O)(=O)N4CCOCC4)cc3)c2C(N)=O)C1,-2,9,-4,0,1,/
COc1ccc(OC)c(/C=C2\SC(=S)N(Cc3cccnc3)C2=O)c1,-6,0,1,1,6,/
COc1cccc([C@@H]2NC(=O)C/C=C/[C@H](C)[C@H](c3cccc(OC)c3)NC(=O)C/C=C/[C@@H]2C)c1,/,/,2,-1,-11,/
Nc1c(C(=O)Nc2ccccc2)sc2nc(N3CCOCC3)c3c(c12)CCCC3,-8,-2,-1,35*,10,20
O=C(Nc1nc(-c2ccco2)c(-c2ccco2)s1)C1CCC1,10,-5,2,35*,13,19
CCN(Cc1ccccc1)c1ccc(/C=C(\C#N)c2ccccn2)cc1,-5,7,1,57*,8,-1
CCCCNC(=S)N/N=C/c1cccc(OCC)c1O,17,6,2,0,5,/
Cc1cc(C)c(C)c(S(=O)(=O)N2C(=S)NC(=O)C2C(C)C)c1C (stereo not given),-11,5,0,28*,-5,6
CC(C)C(=O)N[C@H]1[C@H](O)CCC[C@]12C(=O)N(Cc1ccccc1)c1ccccc12,/,/,-2,0,4,/
Cc1cccc2cc3c(N)c(C(=O)N4CCc5ccccc54)sc3nc12,-4,1,0,31*,9,4
COCCCN1C(=O)[C@H](CC(=O)NCc2ccccc2)[C@]2(C(=O)OC)CCCCC=C12,/,/,0,-2,0,/
COC(=O)[C@@]1(Cc2ccccc2)[C@H]2C(=O)N(C)C(=O)[C@H]2[C@H]2CN=C(SCC(=O)c3ccccc3)N21,-1,3,-1,45*,1,33*
O=C1/C(=C/c2ccco2)SC(=S)N1C1CCS(=O)(=O)C1 (stereo not given),14,1,17,36*,23,6
FC(F)(F)Oc1cccc(Cn2ccc3ccc(-c4ccc5ccn(Cc6cccc(OC(F)(F)F)c6)c5c4)cc32)c1,/,/,3,-2,3,/

# From PubChem
